For nine compounds, EC50 and Activity results are on record in ChEMBL document CHEMBL3124835 (J Nat Prod, 2014).

Test [1] relates to Human immunodeficiency virus 1. The test is described as follows: Reactivation of latent HIV1 NL4-3-Luc expression in human naive CD4+ T cells treated 7 days post-infection measured after 48 hrs by luminescence plate reader analysis. It is filed as functional, organism-based, T-cell.
Test [2] has as its system Human immunodeficiency virus 1. As to the kind of experiment: Reactivation of latent HIV1 NL4-3-Luc expression in human naive CD4+ T cells treated 7 days post-infection measured after 48 hrs by luminescence plate reader analysis relative to SAHA-treated control. It is filed as functional. On the set-up: concentration or dose not given beside the values. In short, it runs like this: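 Primary naive CD4+ T cells from healthy HIV-negative donor PBMCs, purified by negative selection. Activated 3 days with anti-CD3/CD28 beads (1 bead:2 cells), anti-IL-4, anti-IL-12p70 and 10 ng/mL TGF-β, then kept 2 days in 30 U/mL IL-2 and infected with NL4-3-Luc. Seven days after infection, 10 000 cells/well exposed to compound for 48 h; BriteGlo luminescence read-out.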

Test [3] has as its system Human immunodeficiency virus 1. The test is described as follows: Reactivation of latent HIV1 NL4-3-Luc expression in human naive CD4+ T cells assessed as HIV-1 RNA expression treated 7 days post-infection by RT-qPCR analysis. It is filed as functional, organism-based. The note with it: T-cell.
The target of test [4] is Protein kinase C (PKC) (Homo sapiens) (UniProt O94806+P41743+P17252+P05129+Q05655+P05771+Q05513+Q02156+P24723+Q15139+Q04759). The test is described as follows: Activation of PKC in human Jurkat cells assessed as NF-kappaB reporter gene activation after 24 hrs by FACS analysis. It is filed as cell-based.
Where [5] appears, read: Human immunodeficiency virus 1, NL4-3, T-cell, read-out: EC50.

The source made the active and inactive calls. The calls are words filed in the database; no cut-off is given here.

As for `C[C@@H]1CC(O)C2C=CC(CC(=O)Cc3c(Cl)c(O)cc(O)c3C(=O)O1)O2` (stereo not given in full), the EC50 entry in test [1] (t-cell) was “Not Active”. Moreover, the outcome in test [2] (T-cell) was inactive.
Take `C[C@H]1C[C@H](O)C(Cl)/C=C\C=C\C(=O)Cc2c(Cl)c(O)cc(O)c2C(=O)O1` (stereo not given in full) [POCHONIN C]: the EC50 in test [1] (setting [5]) turned out to be 6.3 µM. In addition, the Activity in test [2] is given as 92%.
As to `C[C@@H]1C[C@@H](O)/C=C\[C@H](O)CCC(=O)Cc2c(Cl)c(O)cc(O)c2C(=O)O1` [POCHONIN N], in test [1] (t-cell), the EC50 entry is reported as “Not Active”. In addition, in test [2] (T-cell), the result was inactive.
For `CCC(=O)CCCCC[C@@H]1NC(=O)[C@H]2CCCCN2C(=O)[C@H]([C@@H](C)CC)NC(=O)[C@H](Cc2cn(OC)c3ccccc23)NC1=O` [APICIDIN], in test [1] (setting [5]), the EC50 stood at 0.3 µM. In addition, the Activity in test [2] is on record as 100%.
The matching figures for `C[C@H]1C[C@H]2O[C@@H]2C[C@H](O)/C=C/C(=O)Cc2c(Cl)c(O)cc(O)c2C(=O)O1` [POCHONIN B]: 39.6 µM and 98%.
`C[C@@H]1C[C@H]2O[C@@H]2/C=C\C=C\C(=O)Cc2c(Cl)c(O)cc(O)c2C(=O)O1` [RADICICOL]: the outcome in test [3] was Active. Besides, the result in test [4] was inactive. In addition, in test [1] (setting [5]), the EC50 came out at 9.1 µM. Moreover, the Activity in test [2] was 98%.
For the compound `C[C@@H]1C[C@@H](O)[C@@H](O)/C=C\C=C\C(=O)Cc2c(Cl)c(O)cc(O)c2C(=O)O1`, the EC50 in test [1] (setting [5]) was determined as 24.9 µM. The Activity in test [2] came to 25%.
In the case of `C[C@@H]1CC(O)/C=C/C(O)C(O)CC(=O)Cc2c(Cl)c(O)cc(O)c2C(=O)O1` (stereo not given in full), the EC50 result in test [1] (t-cell) is recorded as “Not Active”. The outcome in test [2] (T-cell) was inactive.
Turning to `O=C(NCCSSCCNC(=O)/C(Cc1ccc(O)c(Br)c1)=N/O)/C(Cc1ccc(O)c(Br)c1)=N/O` [PSAMMAPLIN A], the EC50 in test [1] (setting [5]) was 0.2 µM. This compound also came in with an Activity in test [2] of 100%.
